According to ChEMBL document CHEMBL4819008, “Design, synthesis, and evaluation of "dual-site"-binding diarylpyrimidines targeting both NNIBP and the NNRTI adjacent site of the HIV-1 reverse transcriptase” (Eur J Med Chem, 2021):

How the values were obtained:
[1] = tested on: Human immunodeficiency virus 1; test: Antiviral activity against wild type HIV1 NL4-3 infected in human TZM-bl cells assessed as reduction in viral infection measured after 1 day by luciferase reporter gene assay based luminiscence assay; format: functional, organism-based; conditions: Human immunodeficiency virus 1, NL4-3, TZM-bl, 24 h
Outline: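 TZM-bl cells got a single-round infection with 800 TCID50 of NL4-3 at various compound concentrations, top concentration 100 ng/mL. Luminescence was read 1 day post-infection. EC50 is the concentration giving a 50% decrease in luciferase RLU versus control wells, determined in at least triplicate.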

[2] = Cytotoxicity against human TZM-bl cells assessed as reduction in cell viability measured after 1 day by CytoTox-Glo assay; format: cell-based
Outline: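 TZM-bl cells were cultured 1 day with various compound concentrations, in parallel with the antiviral assay, top concentration 100 ng/mL. Viable cells were measured by CytoTox-Glo. CC50 is the concentration causing a 50% reduction in cell viability.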

[3] = Selectivity index, ratio of CC50 for human TZM-bl cells to EC50 for wild type HIV1 NL4-3 infected in human TZM-bl cells; format: toxicity, cell-based; conditions: read-out: Ratio CC50/EC50
Outline: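 Selectivity index is CC50/EC50, with both values from the TZM-bl assays: NL4-3 single-round luciferase infection and CytoTox-Glo viability, each over 1 day.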

[4] = tested on: Human immunodeficiency virus 1; test: Antiviral activity against wild type HIV-1 3B infected in human MT4 cells assessed as inhibition of virus-induced cytopathic effect measured after 5 days by MTT assay; format: functional, organism-based; conditions: Human immunodeficiency virus 1, 3B, MT4, 120 h
Outline: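 MT-4 cells at 6 × 10^5 cells/mL were infected with virus stock at 100–300 CCID50 in the presence of serial 5-fold compound dilutions, in triplicate wells. Viability was read by MTT reduction 5 days after infection, with absorbance at 540 and 690 nm and the median OD of three wells used. EC50 is the concentration giving 50% protection from viral cytopathicity.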

[5] = Cytotoxicity against human MT4 cells assessed as reduction in cell viability measured after 5 days by MTT assay; format: cell-based; conditions: time 5 day
Outline: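 Mock-infected MT-4 cells (6 × 10^5 cells/mL) were run in parallel with the infected wells, under serial 5-fold compound dilutions in triplicate. MTT viability was read after 5 days and the median OD of three wells used. CC50 is the concentration that reduced OD540 of the mock-infected cells by 50%.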

[6] = Selectivity index, ratio of CC50 for human MT4 cells to EC50 for wild type HIV-1 3B infected in human MT4 cells; format: toxicity, cell-based; conditions: read-out: Ratio CC50/EC50
[7] = biological target: Human immunodeficiency virus type 1 reverse transcriptase (Human immunodeficiency virus 1) (UniProt Q72547); test: Potency index, ratio of ETV IC50 to test compound IC50 for Inhibition of HIV-1 reverse transcriptase assessed as reduction in biotin-dUTP incorporation into cDNA incubated for 1 hr with DIG-dUTP, biotin-dUTP and dTTP followed by transferring onto streptavidin-coated plate and measured after 1 hr by ELISA; conditions: time 2.0 hrs
[8] = tested on: Human immunodeficiency virus 1; test: Antiviral activity against HIV-1 harboring reverse transcriptase L100I mutant infected in human MT4 cells assessed as inhibition of virus induced cytopathic effect measured after 5 days by MTT assay; format: functional, organism-based; conditions: Human immunodeficiency virus 1, MT4, 120 h
Outline: (§1)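 MT-4 cells, exponentially growing, resuspended at 6 × 10^5 cells/mL and infected with the mutant HIV-1 stock at 100–300 CCID50. Compounds were added as 5-fold serial dilutions, in triplicate wells, alongside mock-infected wells. After 5 days, viability was read by MTT reduction at 540 and 690 nm using the median OD of three wells. EC50 is the concentration giving 50% protection from viral cytopathogenicity.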

[9] = tested on: Human immunodeficiency virus 1; test: Antiviral activity against HIV-1 harboring reverse transcriptase K103N mutant infected in human MT4 cells assessed as inhibition of virus induced cytopathic effect measured after 5 days by MTT assay; format: functional, organism-based; conditions: Human immunodeficiency virus 1, MT4, 120 h; outline: as §1
[10] = tested on: Human immunodeficiency virus 1; test: Antiviral activity against HIV-1 harboring reverse transcriptase Y181C mutant infected in human MT4 cells assessed as inhibition of virus induced cytopathic effect measured after 5 days by MTT assay; format: functional, organism-based; conditions: Human immunodeficiency virus 1, MT4, 120 h; outline: as §1
[11] = tested on: Human immunodeficiency virus 1; test: Antiviral activity against HIV-1 harboring reverse transcriptase Y188L mutant infected in human MT4 cells assessed as inhibition of virus induced cytopathic effect measured after 5 days by MTT assay; format: functional, organism-based; conditions: Human immunodeficiency virus 1, MT4, 120 h; outline: as §1
[12] = tested on: Human immunodeficiency virus 1; test: Antiviral activity against HIV-1 harboring reverse transcriptase E138K mutant infected in human MT4 cells assessed as inhibition of virus induced cytopathic effect measured after 5 days by MTT assay; format: functional, organism-based; conditions: Human immunodeficiency virus 1, MT4, 120 h; outline: as §1
[13] = tested on: Human immunodeficiency virus 1; test: Antiviral activity against HIV-1 harboring reverse transcriptase F227L/V106A mutant infected in human MT4 cells assessed as inhibition of virus induced cytopathic effect measured after 5 days by MTT assay; format: functional, organism-based; conditions: Human immunodeficiency virus 1, MT4, 120 h; outline: as §1
[14] = tested on: Human immunodeficiency virus 1; test: Antiviral activity against HIV-1 harboring reverse transcriptase RES056 mutant infected in human MT4 cells assessed as inhibition of virus induced cytopathic effect measured after 5 days by MTT assay; format: functional, organism-based; conditions: Human immunodeficiency virus 1, MT4, 120 h; outline: as §1
[15] = biological target: Human immunodeficiency virus type 1 reverse transcriptase (Human immunodeficiency virus 1, UniProt Q72547); test: Inhibition of HIV-1 reverse transcriptase assessed as reduction in biotin-dUTP incorporation into cDNA incubated for 1 hr with DIG-dUTP, biotin-dUTP and dTTP followed by transferring onto streptavidin-coated plate and measured after 1 hr by ELISA
Outline: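 Recombinant WT HIV-1 RT was tested with a Roche colorimetric kit. Enzyme, reconstituted template, DIG-dUTP, biotin-dUTP and dTTP were incubated 1 h at 37 °C in incubation buffer with or without inhibitor. The mix was then held 1 h at 37 °C on a streptavidin-coated plate, then anti-DIG-POD 1 h at 37 °C, then ABTS at 25 °C, and read at OD405.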

[16] = tested on: Human immunodeficiency virus 1; test: Potency index, ratio of nevirapine EC50 to test compound EC50 for antiviral activity against wild type HIV-1 3B infected in human MT4 cells assessed as inhibition of virus-induced cytopathic effect measured after 5 days by MTT assay; format: functional; conditions: time 5 day
[17] = tested on: Human immunodeficiency virus 1; test: Potency index, ratio of AZT EC50 to test compound EC50 for antiviral activity against wild type HIV-1 3B infected in human MT4 cells assessed as inhibition of virus-induced cytopathic effect measured after 5 days by MTT assay; format: functional; conditions: time 5 day
[18] = tested on: Human immunodeficiency virus 1; test: Potency index, ratio of EFV EC50 to test compound EC50 for antiviral activity against HIV-1 harboring reverse transcriptase Y188L mutant infected in human MT4 cells assessed as inhibition of virus induced cytopathic effect measured after 5 days by MTT assay; format: functional; conditions: time 5 day
[19] = Antiviral activity against HIV-2 ROD infected in human MT4 cells assessed as protection against virus-induced cytopathic effect measured after 5 days by MTT assay; conditions: Human immunodeficiency virus 2, ISOLATE ROD, MT4, 120 h

Compound	EC50 [1] [nM]	CC50 at 24 h [2] [nM]	selectivity ratio [3]	EC50 [4] [nM]	CC50 at 120 h [5] [nM]	selectivity ratio [6]	Ratio IC50 [7]	EC50 [8] [nM]	EC50 [9] [nM]	EC50 [10] [nM]	EC50 [11] [nM]	EC50 [12] [nM]	EC50 [13] [nM]	EC50 [14] [nM]	IC50 [15] [nM]	Ratio EC50 [16]	Ratio EC50 [17]	Ratio EC50 [18]	EC50 [19] [nM]
C#CCNC(=O)/C=C/c1cnc(Nc2ccc(C#N)cc2)nc1Oc1c(C)cc(C#N)cc1C	2.45	> 222	> 91	5.2	141000	26900	6	113	10.4	61.8	64.5	10.6	402	1290	59	16.2	3.5	2.3	> 141000
COCCNC(=O)/C=C/c1cnc(Nc2ccc(C#N)cc2)nc1Oc1c(C)cc(C#N)cc1C	4.48	> 213	> 48	7.8	> 267000	> 34300	–	166	13.7	98	90.6	16.5	343	1490	–	–	–	1.6	> 267000
Cc1cc(C#N)cc(C)c1Oc1nc(Nc2ccc(C#N)cc2)ncc1SCC(=O)NCCCN1CCOCC1	3.77	> 179	> 48	3.7	24000	6540	–	16.3	2.2	19.1	38.7	37.3	182	332	35	–	–	–	> 24000
